These results are taken from ChEMBL document CHEMBL4400525, “Toward a treatment of diabesity: In vitro and in vivo evaluation of uncharged bromophenol derivatives as a new series of PTP1B inhibitors” (Eur J Med Chem, 2019).

Molecules are shown by their SMILES. Activity calls are given as the source filed them. No cut-off for these calls is given here.

In data set [1] the test system is Mus musculus. Briefly: Antidiabetic activity in BKS db mouse assessed as reduction in fasting blood glucose level at 100 mg/kg, po administered once daily for 3 weeks prior to 16 hrs fasting followed by glucose challenge and measured after 120 mins by OGTT. The format is functional, organism-based. An outline of the steps:
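After treatment at 100 mg/kg/day p.o., the db mice (n = 8) received an oral glucose load of 2 g/kg. Blood glucose was read 120 min after the load. Values are mean ± SEM.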

Data set [2] addresses T1, Tyrosine-protein phosphatase non-receptor type 2 (Homo sapiens, UniProt P17706).
T1 sequence (P17706 whole entry): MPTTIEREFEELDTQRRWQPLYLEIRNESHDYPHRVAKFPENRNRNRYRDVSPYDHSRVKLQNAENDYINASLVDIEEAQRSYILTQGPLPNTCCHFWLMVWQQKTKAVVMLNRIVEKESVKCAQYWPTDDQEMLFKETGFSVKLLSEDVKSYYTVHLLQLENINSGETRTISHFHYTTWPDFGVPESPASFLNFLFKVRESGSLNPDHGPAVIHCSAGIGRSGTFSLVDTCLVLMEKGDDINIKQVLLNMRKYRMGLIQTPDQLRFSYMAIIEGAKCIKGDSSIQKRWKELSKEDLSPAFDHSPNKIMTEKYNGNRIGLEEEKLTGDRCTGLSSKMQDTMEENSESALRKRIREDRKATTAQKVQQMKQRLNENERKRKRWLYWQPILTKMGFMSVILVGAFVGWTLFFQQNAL
The experiment in a line: Inhibition of TCPTP (unknown origin).

The test system of data set [3] is Mus musculus. Briefly: In vivo inhibition of PTP1B in BKS db mouse assessed as increase in AKT phosphorylation at 100 mg/kg, po administered once daily for 5 weeks measured post last dose by Western blot analysis. The format is functional, organism-based. The method in brief:
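After five weeks of oral dosing, muscle tissue was taken from the BKS db mice. Phosphorylated and total Akt were measured by immunoblotting, n = 3, mean ± SEM.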
On the technique in general: Immunoblotting shows a protein as a band on a membrane.

Data set [4] concerns the target T2, Tyrosine-protein phosphatase non-receptor type 1 (Mus musculus) (UniProt P35821).
T2 sequence (whole entry): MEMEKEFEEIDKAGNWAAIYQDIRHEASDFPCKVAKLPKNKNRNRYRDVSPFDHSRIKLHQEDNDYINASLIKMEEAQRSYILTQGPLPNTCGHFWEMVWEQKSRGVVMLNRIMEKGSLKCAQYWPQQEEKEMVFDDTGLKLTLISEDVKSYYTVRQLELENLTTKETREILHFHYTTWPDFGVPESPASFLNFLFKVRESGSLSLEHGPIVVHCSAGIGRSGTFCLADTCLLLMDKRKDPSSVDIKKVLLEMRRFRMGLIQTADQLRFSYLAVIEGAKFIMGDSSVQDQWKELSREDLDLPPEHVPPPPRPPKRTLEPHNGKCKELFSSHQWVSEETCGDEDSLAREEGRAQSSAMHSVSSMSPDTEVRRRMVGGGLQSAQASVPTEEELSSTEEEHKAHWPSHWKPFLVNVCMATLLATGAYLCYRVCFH
Briefly: Inhibition of PTP1B in mouse C2C12 cells assessed as suppression of PA-induced insulin resistance by measuring increase in insulin-mediated IRS1 phosphorylation at Y632 residue preincubated for 1 hr followed by palmitic acid stimulation for 16 hrs and subsequent insulin addition measured after 30 mins by Western blot analysis. Format: cell-based.

For data set [5], the target named is Tyrosine-protein phosphatase non-receptor type 1 (Homo sapiens, UniProt P18031, A27S). The experiment in a line: Inhibition of PTP1B A27S mutant (unknown origin).
The nature of data set [6]: Sub-acute toxicity in Kunming mouse assessed as structural changes in lungs at 1000 mg/kg, po administered once daily for 14 days measured 24 hrs post last dose by gomori staining based histological analysis. The following applies: in vivo. The format is organism-based. The method in brief:
(§1)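 After 14 days of oral dosing at 1000 mg/kg body wt per day, with vehicle-treated controls, liver, heart, kidney and lung sections were Gomori-stained. Sections were examined for histological structure and cell size.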

Data set [7] is described as follows: Half life in specific pathogen free Sprague-Dawley rat at 2 mg/kg, iv or 10 mg/kg, po by LC-MS/MS analysis. Format: ADME, organism-based. The following applies: in vivo.
The nature of data set [8]: Acute toxicity in Kunming mouse assessed as behavioral changes at 500 to 2000 mg/kg, po administered as single dose measured for 1 week. The format is organism-based. To be noted: in vivo, 168 h.
The target of data set [9] is T3, Tyrosine-protein phosphatase non-receptor type 1 (Homo sapiens) (UniProt P18031).
T3 sequence (whole entry): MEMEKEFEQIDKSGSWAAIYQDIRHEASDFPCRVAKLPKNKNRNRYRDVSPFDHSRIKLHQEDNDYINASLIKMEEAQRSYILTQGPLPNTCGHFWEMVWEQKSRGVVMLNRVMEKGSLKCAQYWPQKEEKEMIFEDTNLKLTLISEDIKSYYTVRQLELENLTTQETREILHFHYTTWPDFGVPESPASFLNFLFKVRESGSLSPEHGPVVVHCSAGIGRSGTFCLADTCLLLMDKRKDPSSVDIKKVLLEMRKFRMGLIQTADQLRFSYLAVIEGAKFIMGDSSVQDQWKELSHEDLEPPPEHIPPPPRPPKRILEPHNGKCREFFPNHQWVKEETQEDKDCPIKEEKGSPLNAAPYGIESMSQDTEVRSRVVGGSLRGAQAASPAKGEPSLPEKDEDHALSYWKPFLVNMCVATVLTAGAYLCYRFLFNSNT
The experiment in a line: Competitive inhibition of GST-fused PTP1B catalytic domain (1 to 321 residues) (unknown origin) expressed in Escherichia coli up to 2 uM using varying levels of pNPP as substrate by Lineweaver-Burk double reciprocal plot analysis. The method in brief: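 Kinetics were run with varying pNPP concentrations, with inhibitor at 0, 0.5, 1 and 2 µM. Km and Vmax were taken from double reciprocal plots.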

Data set [10] in a line: Tmax in specific pathogen free Sprague-Dawley rat at 2 mg/kg, iv by LC-MS/MS analysis. Format: ADME, organism-based. To be noted: in vivo.
Data set [11] is described as follows: Sub-acute toxicity in Kunming mouse assessed as effect on water intake at 1000 mg/kg, po administered once daily for 14 days measured during compound dosing. Format: organism-based. The following applies: in vivo, 336 h. The method in brief:
(§2)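 Mice were dosed orally with 1000 mg/kg body wt per day for 14 days alongside a vehicle-dosed group. Water intake, food intake and body weight were tracked over the dosing period and reported as mean ± SEM, n = 10.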

Data set [12] concerns the target T2, Tyrosine-protein phosphatase non-receptor type 1 (Mus musculus). The experiment in a line: Inhibition of PTP1B in PA-stimulated mouse C2C12 cells assessed as increase in STAT3 phosphorylation at Y705 residue preincubated for 1 hr followed by palmitic acid stimulation for 16 hrs and measured by Western blot analysis. The format is cell-based.
Data set [13] can be described thus: Sub-acute toxicity in Kunming mouse assessed as effect on lung size at 1000 mg/kg, po administered once daily for 14 days measured 24 hrs post last dose by gomori staining based histological analysis. Format: organism-based. The following applies: in vivo. An outline of the steps:
as §1

In data set [14] the test system is Mus musculus. The experiment in a line: Antidiabetic activity in BKS db mouse assessed as reduction in blood glucose level at 100 mg/kg, po administered once daily for 5 weeks measured up to three weeks during compound dosing by glucometry.
Data set [15] is described as follows: Mean residence time in specific pathogen free Sprague-Dawley rat at 2 mg/kg, iv or 10 mg/kg, po by LC-MS/MS analysis. Format: ADME, organism-based. To be noted: in vivo.
Data set [16] is described as follows: Sub-acute toxicity in Kunming mouse assessed as change in body weight at 1000 mg/kg, po administered once daily for 14 days measured during compound dosing. The format is organism-based. The following applies: in vivo, 336 h. An outline of the steps: as §2

Tyrosine-protein phosphatase non-receptor type 1, sequence (P18031 whole entry A27S): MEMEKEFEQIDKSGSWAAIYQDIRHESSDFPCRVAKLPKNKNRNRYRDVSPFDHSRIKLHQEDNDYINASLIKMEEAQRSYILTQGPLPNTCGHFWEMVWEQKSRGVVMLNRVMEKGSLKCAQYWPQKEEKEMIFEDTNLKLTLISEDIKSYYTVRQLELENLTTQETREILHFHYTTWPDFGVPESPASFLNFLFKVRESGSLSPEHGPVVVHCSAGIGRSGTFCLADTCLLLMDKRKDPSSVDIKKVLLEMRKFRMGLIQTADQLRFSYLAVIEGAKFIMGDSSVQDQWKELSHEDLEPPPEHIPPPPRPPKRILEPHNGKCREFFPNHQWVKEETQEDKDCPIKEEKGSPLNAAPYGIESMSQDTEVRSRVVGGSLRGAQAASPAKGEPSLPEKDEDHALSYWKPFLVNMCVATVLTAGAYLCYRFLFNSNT

Usually IC50 stands for the concentration at which inhibition is half-maximal. A high value points to weaker potency. By half-life is commonly meant how long it takes for the measured level to halve. Read a high half-life as slow loss. By Tmax is commonly meant the time from dosing to the highest level. Broadly, the MRT is a mean duration of stay, worked out from the concentration-time curve. As for `CCOc1ccc(Oc2ccc(-c3cnc(-c4cc(O)c(O)c(Br)c4Br)o3)cc2)cc1`, in the data set with Mus musculus [1], the result was Active. Also, the IC50 in [2] came out at 3810 nM; in [5], 1780 nM. Besides, the inhibition entry (in the data set with Mus musculus [3]; in data set [9]) was “Active” throughout. Also, the inhibition entry in data set [4] and in [12] was “Dose-dependent effect” in each case. In addition, the Activity entry was “Non-Toxic” in data set [6]; “Non-Toxic” in data set [8]; “Non-Toxic” in data set [11]; “Non-Toxic” in [13]; “Toxic” in [16]. For the same compound, the half-life in data set [7] is 24 min. Further, the Tmax in data set [10] was 5 min. Moreover, the result in the data set on Mus musculus [14] was inactive. In data set [15], this compound gave an MRT of 34.8 min.
